# Test results from ChEMBL document CHEMBL1130012 (J Med Chem, 1997).
# How the values were obtained:
# Rattus norvegicus [1] = organism: Rattus norvegicus; assay: The Biodistribution of the antagonistic compound in male wistar rats, after 15 minutes of injection in the trachea expressed as (body weight-corrected) uptake value; assay type: organism-based; conditions: in vivo, 0.25 h
# Rattus norvegicus [2] = assay: The Biodistribution of the antagonistic compound along with pretreated atropine (2.5 mg/kg) in male wistar rats after 15 minutes of injection in the pancreas expressed as (body weight-corrected) uptake value; assay type: organism-based; conditions: in vivo, 0.25 h
# How it was run: (§1)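 Same protocol, except the pretreatment was saline containing atropine (0.5 mg/0.5 mL; 2.5 mg/kg) given i.v. 1 min before tail-vein injection of the radioligand (1.85-2.78 MBq in 0.4 mL saline) into pentobarbital-anaesthetized (60 mg/kg) male Wistar rats (240 g). Tissues removed at 15 min and counted ex vivo. Uptake is body-weight-corrected DAR = (cpm/g tissue)/(cpm injected/g body weight).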
# Rattus norvegicus [3] = assay: The Biodistribution of the antagonistic compound along with pretreated atropine (2.5 mg/kg) in male wistar rats after 15 minutes of injection in the plasma expressed as (body weight-corrected) uptake value; assay type: organism-based; conditions: in vivo, 0.25 h; how it was run: as §1
# Rattus norvegicus [4] = assay: The Biodistribution of the antagonistic compound along with pretreated atropine (2.5 mg/kg) in male wistar rats after 15 minutes of injection in the red blood cells expressed as (body weight-corrected) uptake value; Below limit of detection; assay type: organism-based; conditions: in vivo, 0.25 h; how it was run: as §1
# Rattus norvegicus [5] = assay: The Biodistribution of the antagonistic compound along with pretreated atropine (2.5 mg/kg) in male wistar rats after 15 minutes of injection in the spleen expressed as (body weight-corrected) uptake value; assay type: organism-based; conditions: in vivo, 0.25 h; how it was run: as §1
# Rattus norvegicus [6] = assay: The Biodistribution of the antagonistic compound along with pretreated atropine (2.5 mg/kg) in male wistar rats after 15 minutes of injection in the submandibular gland expressed as (body weight-corrected) uptake value; assay type: organism-based; conditions: in vivo, 0.25 h; how it was run: as §1
# Rattus norvegicus [7] = assay: The Biodistribution of the antagonistic compound along with pretreated atropine (2.5 mg/kg) in male wistar rats after 15 minutes of injection in the testes expressed as (body weight-corrected) uptake value; assay type: organism-based, Testis; conditions: in vivo, 0.25 h; how it was run: as §1
# Rattus norvegicus [8] = assay: The Biodistribution of the antagonistic compound along with pretreated atropine (2.5 mg/kg) in male wistar rats after 15 minutes of injection in the trachea expressed as (body weight-corrected) uptake value; assay type: organism-based; conditions: in vivo, 0.25 h; how it was run: as §1
# Rattus norvegicus [9] = organism: Rattus norvegicus; assay: The Biodistribution of the antagonistic compound in male wistar rats, after 15 minutes of injection in the bladder expressed as (body weight-corrected) uptake value; assay type: organism-based, Urinary bladder/Urine; conditions: in vivo, 0.25 h
# Rattus norvegicus [10] = organism: Rattus norvegicus; assay: The Biodistribution of the antagonistic compound in male wistar rats, after 15 minutes of injection in the cerebellum expressed as (body weight-corrected) uptake value; Below limit of detection; assay type: organism-based; conditions: in vivo, 0.25 h
# Rattus norvegicus [11] = organism: Rattus norvegicus; assay: The Biodistribution of the antagonistic compound in male wistar rats, after 15 minutes of injection in the cortex expressed as (body weight-corrected) uptake value; Below limit of detection; assay type: organism-based; conditions: in vivo, 0.25 h
# Rattus norvegicus [12] = organism: Rattus norvegicus; assay: The Biodistribution of the antagonistic compound in male wistar rats, after 15 minutes of injection in the fat; assay type: organism-based; conditions: in vivo, 0.25 h
# Rattus norvegicus [13] = organism: Rattus norvegicus; assay: The Biodistribution of the antagonistic compound in male wistar rats, after 15 minutes of injection in the heart expressed as (body weight-corrected) uptake value; assay type: organism-based; conditions: in vivo, 0.25 h
# Rattus norvegicus [14] = organism: Rattus norvegicus; assay: The Biodistribution of the antagonistic compound in male wistar rats, after 15 minutes of injection in the intestine expressed as (body weight-corrected) uptake value; assay type: organism-based; conditions: in vivo, 0.25 h
# Rattus norvegicus [15] = organism: Rattus norvegicus; assay: The Biodistribution of the antagonistic compound in male wistar rats, after 15 minutes of injection in the kidney expressed as (body weight-corrected) uptake value; assay type: organism-based; conditions: in vivo, 0.25 h
# Rattus norvegicus [16] = organism: Rattus norvegicus; assay: The Biodistribution of the antagonistic compound in male wistar rats, after 15 minutes of injection in the lung expressed as (body weight-corrected) uptake value; assay type: organism-based; conditions: in vivo, 0.25 h
# Rattus norvegicus [17] = organism: Rattus norvegicus; assay: The Biodistribution of the antagonistic compound in male wistar rats, after 15 minutes of injection in the muscle expressed as (body weight-corrected) uptake value; assay type: organism-based, Muscle tissue; conditions: in vivo, 0.25 h
# Rattus norvegicus [18] = organism: Rattus norvegicus; assay: The Biodistribution of the antagonistic compound in male wistar rats, after 15 minutes of injection in the pancreas expressed as (body weight-corrected) uptake value; assay type: organism-based; conditions: in vivo, 0.25 h
# Rattus norvegicus [19] = organism: Rattus norvegicus; assay: The Biodistribution of the antagonistic compound in male wistar rats, after 15 minutes of injection in the plasma expressed as (body weight-corrected) uptake value; assay type: organism-based; conditions: in vivo, 0.25 h
# Rattus norvegicus [20] = assay: The Biodistribution of the antagonistic compound along with pretreated atropine (2.5 mg/kg) in male wistar rats after 15 minutes of injection in the bladder; assay type: organism-based, Urinary bladder/Urine; conditions: in vivo, 0.25 h; how it was run: as §1
# Rattus norvegicus [21] = assay: The Biodistribution of the antagonistic compound along with pretreated atropine (2.5 mg/kg) in male wistar rats after 15 minutes of injection in the cerebellum; Below limit of detection; assay type: organism-based; conditions: in vivo, 0.25 h; how it was run: as §1
# Rattus norvegicus [22] = assay: The Biodistribution of the antagonistic compound along with pretreated atropine (2.5 mg/kg) in male wistar rats after 15 minutes of injection in the cortex expressed as (body weight-corrected) uptake value; Below limit of detection; assay type: organism-based; conditions: in vivo, 0.25 h; how it was run: as §1
# Rattus norvegicus [23] = assay: The Biodistribution of the antagonistic compound along with pretreated atropine (2.5 mg/kg) in male wistar rats after 15 minutes of injection in the fat expressed as (body weight-corrected) uptake value; assay type: organism-based, Adipose tissue; conditions: in vivo, 0.25 h; how it was run: as §1
# Rattus norvegicus [24] = assay: The Biodistribution of the antagonistic compound along with pretreated atropine (2.5 mg/kg) in male wistar rats after 15 minutes of injection in the heart expressed as (body weight-corrected) uptake value; assay type: organism-based; conditions: in vivo, 0.25 h; how it was run: as §1
# Rattus norvegicus [25] = organism: Rattus norvegicus; assay: The Biodistribution of the antagonistic compound in male wistar rats, after 15 minutes of injection in the red blood cells expressed as (body weight-corrected) uptake value; Below limit of detection; assay type: organism-based; conditions: in vivo, 0.25 h
# Rattus norvegicus [26] = organism: Rattus norvegicus; assay: The Biodistribution of the antagonistic compound in male wistar rats, after 15 minutes of injection in the spleen; assay type: organism-based; conditions: in vivo, 0.25 h
# Rattus norvegicus [27] = organism: Rattus norvegicus; assay: The Biodistribution of the antagonistic compound in male wistar rats, after 15 minutes of injection in the stomach expressed as (body weight-corrected) uptake value; assay type: organism-based; conditions: in vivo, 0.25 h
# Rattus norvegicus [28] = organism: Rattus norvegicus; assay: The Biodistribution of the antagonistic compound in male wistar rats, after 15 minutes of injection in the submandibular gland expressed as (body weight-corrected) uptake value; assay type: organism-based; conditions: in vivo, 0.25 h
# Rattus norvegicus [29] = organism: Rattus norvegicus; assay: The Biodistribution of the antagonistic compound in male wistar rats, after 15 minutes of injection in the testes expressed as (body weight-corrected) uptake value; assay type: organism-based, Testis; conditions: in vivo, 0.25 h
# Rattus norvegicus [30] = assay: The Biodistribution of the antagonistic compound along with pretreated atropine (2.5 mg/kg) in male wistar rats after 15 minutes of injection in the intestine expressed as (body weight-corrected) uptake value; assay type: organism-based; conditions: in vivo, 0.25 h; how it was run: as §1
# Rattus norvegicus [31] = assay: The Biodistribution of the antagonistic compound along with pretreated atropine (2.5 mg/kg) in male wistar rats after 15 minutes of injection in the kidney expressed as (body weight-corrected) uptake value; assay type: organism-based; conditions: in vivo, 0.25 h; how it was run: as §1
# Rattus norvegicus [32] = assay: The Biodistribution of the antagonistic compound along with pretreated atropine (2.5 mg/kg) in male wistar rats after 15 minutes of injection in the liver expressed as (body weight-corrected) uptake value; assay type: organism-based; conditions: in vivo, 0.25 h; how it was run: as §1
# Rattus norvegicus [33] = assay: The Biodistribution of the antagonistic compound along with pretreated atropine (2.5 mg/kg) in male wistar rats after 15 minutes of injection in the lung expressed as (body weight-corrected) uptake value; assay type: organism-based; conditions: in vivo, 0.25 h; how it was run: as §1
# Rattus norvegicus [34] = assay: The Biodistribution of the antagonistic compound along with pretreated atropine (2.5 mg/kg) in male wistar rats after 15 minutes of injection in the muscle expressed as (body weight-corrected) uptake value; assay type: organism-based, Muscle tissue; conditions: in vivo, 0.25 h; how it was run: as §1
# [35] = biological target: T1, Muscarinic acetylcholine receptor M2 (Rattus norvegicus, UniProt P10980); assay: Binding affinity towards rat Muscarinic acetylcholine receptor M2 was determined
# T1 sequence (P10980 whole entry): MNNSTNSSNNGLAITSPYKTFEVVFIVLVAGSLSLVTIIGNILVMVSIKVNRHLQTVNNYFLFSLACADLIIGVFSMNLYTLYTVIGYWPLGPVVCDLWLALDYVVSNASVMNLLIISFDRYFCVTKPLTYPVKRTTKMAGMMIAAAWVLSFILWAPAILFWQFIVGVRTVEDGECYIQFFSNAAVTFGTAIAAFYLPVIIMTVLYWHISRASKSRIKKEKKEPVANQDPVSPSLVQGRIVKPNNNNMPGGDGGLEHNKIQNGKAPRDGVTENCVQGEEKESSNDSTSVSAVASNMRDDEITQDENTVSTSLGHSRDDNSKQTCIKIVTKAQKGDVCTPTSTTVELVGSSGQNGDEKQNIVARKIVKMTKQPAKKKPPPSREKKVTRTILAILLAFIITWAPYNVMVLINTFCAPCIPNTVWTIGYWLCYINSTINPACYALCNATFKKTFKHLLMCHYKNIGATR
# [36] = biological target: T2, Muscarinic acetylcholine receptor M1 (Bos taurus, UniProt Q8WMX0); assay type: cell membranes, Brain, Membrane
# T2 sequence (Q8WMX0 whole entry): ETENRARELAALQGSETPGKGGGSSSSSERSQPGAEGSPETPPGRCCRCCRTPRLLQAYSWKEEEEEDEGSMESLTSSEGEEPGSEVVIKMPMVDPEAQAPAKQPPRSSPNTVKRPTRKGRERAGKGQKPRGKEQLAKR
# [37] = biological target: T3, Muscarinic acetylcholine receptor M1 (Rattus norvegicus, UniProt P08482); assay: Binding affinity towards rat Muscarinic acetylcholine receptor M1 was determined
# T3 sequence (P08482 whole entry): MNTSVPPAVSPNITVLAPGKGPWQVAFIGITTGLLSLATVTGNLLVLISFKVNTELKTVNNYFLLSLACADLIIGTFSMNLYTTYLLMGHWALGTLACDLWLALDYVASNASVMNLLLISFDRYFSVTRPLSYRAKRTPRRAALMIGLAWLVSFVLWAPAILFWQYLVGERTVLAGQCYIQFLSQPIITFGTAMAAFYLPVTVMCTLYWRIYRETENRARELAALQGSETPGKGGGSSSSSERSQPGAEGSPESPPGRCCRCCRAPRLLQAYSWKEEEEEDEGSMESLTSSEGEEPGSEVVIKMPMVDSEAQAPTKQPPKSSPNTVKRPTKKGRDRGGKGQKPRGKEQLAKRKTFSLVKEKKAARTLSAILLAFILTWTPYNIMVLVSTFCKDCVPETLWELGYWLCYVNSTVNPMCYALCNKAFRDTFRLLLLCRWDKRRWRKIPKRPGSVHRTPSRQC
# Rattus norvegicus [38] = organism: Rattus norvegicus; assay: The Biodistribution of the antagonistic compound in male wistar rats, after 15 minutes of injection in the liver expressed as (body weight-corrected) uptake value; assay type: organism-based; conditions: in vivo, 0.25 h
# Rattus norvegicus [39] = assay: The Biodistribution of the antagonistic compound along with pretreated atropine (2.5 mg/kg) in male wistar rats after 15 minutes of injection in the stomach expressed as (body weight-corrected) uptake value; assay type: organism-based; conditions: in vivo, 0.25 h; how it was run: as §1
# [40] = biological target: Muscarinic acetylcholine receptor M3 (Rattus norvegicus) (UniProt P08483); assay: Binding affinity towards Muscarinic acetylcholine receptor M3 was determined in rat pancreas
# Chain of Muscarinic acetylcholine receptor M3 (Rattus norvegicus) (P08483 whole entry, looked up): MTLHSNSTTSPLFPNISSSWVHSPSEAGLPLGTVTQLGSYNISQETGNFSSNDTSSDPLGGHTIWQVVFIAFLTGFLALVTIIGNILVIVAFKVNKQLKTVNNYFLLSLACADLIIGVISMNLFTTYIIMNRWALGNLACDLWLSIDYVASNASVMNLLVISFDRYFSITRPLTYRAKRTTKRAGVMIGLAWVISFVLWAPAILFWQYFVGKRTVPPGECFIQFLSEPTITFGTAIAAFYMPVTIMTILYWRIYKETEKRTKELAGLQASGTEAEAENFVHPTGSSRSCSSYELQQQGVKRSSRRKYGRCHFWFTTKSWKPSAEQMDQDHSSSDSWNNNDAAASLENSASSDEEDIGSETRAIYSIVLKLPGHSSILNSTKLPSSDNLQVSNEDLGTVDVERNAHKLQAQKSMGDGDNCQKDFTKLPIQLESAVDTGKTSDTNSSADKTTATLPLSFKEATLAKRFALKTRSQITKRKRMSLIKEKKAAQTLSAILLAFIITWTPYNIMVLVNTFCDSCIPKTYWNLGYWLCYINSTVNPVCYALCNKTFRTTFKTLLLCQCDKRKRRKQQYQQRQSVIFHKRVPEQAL
smiles,measurement,setting,value
C[N+]1(C)CCC(OC(=O)[C@](O)(c2ccccc2)C2CCCCC2)CC1.[I-],Uptake value,Rattus norvegicus [1],0.89
same,Uptake value,Rattus norvegicus [2],0.35
same,Uptake value,Rattus norvegicus [3],0.19
same,Uptake value,Rattus norvegicus [4],Not Active
same,Uptake value,Rattus norvegicus [5],0.12
same,Uptake value,Rattus norvegicus [6],0.23
same,Uptake value,Rattus norvegicus [7],0.16
same,Uptake value,Rattus norvegicus [8],0.26
same,Uptake value,Rattus norvegicus [9],4.68
same,Uptake value,Rattus norvegicus [10],Not Active
same,Uptake value,Rattus norvegicus [11],Not Active
same,Uptake value,Rattus norvegicus [12],0.1
same,Uptake value,Rattus norvegicus [13],12.78
same,Uptake value,Rattus norvegicus [14],6.08
same,Uptake value,Rattus norvegicus [15],2.75
same,Uptake value,Rattus norvegicus [16],1.03
same,Uptake value,Rattus norvegicus [17],0.07
same,Uptake value,Rattus norvegicus [18],2.85
same,Uptake value,Rattus norvegicus [19],0.1
same,Uptake value,Rattus norvegicus [20],5.92
same,Uptake value,Rattus norvegicus [21],Not Active
same,Uptake value,Rattus norvegicus [22],Not Active
same,Uptake value,Rattus norvegicus [23],0.37
same,Uptake value,Rattus norvegicus [24],0.12
same,Uptake value,Rattus norvegicus [25],Not Active
same,Uptake value,Rattus norvegicus [26],1.23
same,Uptake value,Rattus norvegicus [27],2.76
same,Uptake value,Rattus norvegicus [28],2.64
same,Uptake value,Rattus norvegicus [29],0.12
same,Uptake value,Rattus norvegicus [30],0.97
same,Uptake value,Rattus norvegicus [31],4.32
same,Uptake value,Rattus norvegicus [32],9.41
same,Uptake value,Rattus norvegicus [33],0.11
same,Uptake value,Rattus norvegicus [34],0.07
same,Ki,[35],210 pM
same,Ki,[36],20 pM
same,Ki,[37],10 pM
same,Uptake value,Rattus norvegicus [38],5.42
same,Uptake value,Rattus norvegicus [39],0.22
C[N+]12CCC(CC1)[C@@H](OC(=O)C(O)(c1ccccc1)c1ccccc1)C2,Ki,[35],430 pM
same,Ki,[37],130 pM
same,Ki,[40],650 pM
